Results from ChEMBL document CHEMBL4043163, “Methyl propiolate and 3-butynone: Starting points for synthesis of amphiphilic 1,2,3-triazole peptidomimetics for antimicrobial evaluation” (Bioorg Med Chem, 2017).
Calls of active or inactive are those of the source. No cut-off for these calls is given here.

What was measured:
[1] = Selectivity index, ratio of EC50 for human HepG2 cells to MIC for Streptococcus agalactiae ATCC 12386; format: toxicity; settings: read-out: Selectivity Index
In short: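 Selectivity index computed as HepG2 EC50 (24 h MTS assay) divided by S. agalactiae MIC.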

[2] = test system: HepG2; assay: Cytotoxicity against human HepG2 cells incubated for 24 hrs by CellTiter 96 aqueous one solution reagent based assay; format: cell-based; settings: HepG2, 24 h
In short: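 HepG2 seeded 20,000 cells/well overnight, then exposed 24 h to a concentration range in serum-free MEM Earle's (gentamycin, NEAA, pyruvate, alanyl-glutamine); MTS reagent 1 h, absorbance 485 nm; % survival versus medium and Triton X-100 controls; EC50 from four-parameter normalized nonlinear regression.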

[3] = test system: Staphylococcus aureus; assay: Antimicrobial activity against Staphylococcus aureus ATCC 25923 assessed as growth inhibition incubated overnight at 37degC by visual and photometry based method; format: functional
[4] = test system: Streptococcus agalactiae; assay: Antimicrobial activity against Streptococcus agalactiae ATCC 12386 assessed as growth inhibition incubated overnight at 37degC by visual and photometry based method; format: functional
[5] = test system: Staphylococcus epidermidis; assay: Inhibition of biofilm formation of Staphylococcus epidermidis at =<64 ug/ml incubated overnight at 37degC by crystal violet based assay; format: functional
[6] = test system: Pseudomonas aeruginosa; assay: Antimicrobial activity against Pseudomonas aeruginosa ATCC 27853 assessed as growth inhibition incubated overnight at 37degC by visual and photometry based method; format: functional
[7] = test system: Enterococcus faecalis; assay: Antimicrobial activity against Enterococcus faecalis ATCC 29212 assessed as growth inhibition incubated overnight at 37degC by visual and photometry based method; format: functional
[8] = test system: Escherichia coli; assay: Antimicrobial activity against Escherichia coli ATCC 25922 assessed as growth inhibition incubated overnight at 37degC by visual and photometry based method; format: functional
[9] = test system: Staphylococcus epidermidis; assay: Inhibition of biofilm formation of Staphylococcus epidermidis incubated overnight at 37degC by crystal violet based assay; format: functional
[10] = test system: Pseudomonas aeruginosa; assay: Antimicrobial activity against Pseudomonas aeruginosa ATCC 27853 assessed as growth inhibition =<64 ug/ml incubated overnight at 37degC by visual and photometry based method; format: functional
[11] = test system: Escherichia coli; assay: Antimicrobial activity against Escherichia coli ATCC 25922 assessed as growth inhibition =<64 ug/ml incubated overnight at 37degC by visual and photometry based method; format: functional
[12] = test system: Staphylococcus aureus; assay: Antimicrobial activity against Staphylococcus aureus ATCC 25923 assessed as growth inhibition =<64 ug/ml incubated overnight at 37degC by visual and photometry based method; format: functional
[13] = test system: Enterococcus faecalis; assay: Antimicrobial activity against Enterococcus faecalis ATCC 29212 assessed as growth inhibition at =<64 ug/ml incubated overnight at 37degC by visual and photometry based method; format: functional

Row | Molecule | selectivity ratio [1] | EC50 [2] | MIC [3] | MIC [4] | inhibition [5] | MIC [6] | MIC [7] | MIC [8] | MIC [9] | growth inhibition (GI) [10] | growth inhibition (GI) [11] | growth inhibition (GI) [12] | growth inhibition (GI) [13]
1 | CC(C)(C)c1cc(-n2cc(C(=O)NCCN)nn2)cc(C(C)(C)C)c1.Cl | 0.5 | 8 µg/mL | 16 µg/mL | 16 µg/mL | inactive | 32 µg/mL | 32 µg/mL | 16 µg/mL | – | – | – | – | –
2 | NCCNC(=O)c1cn(C23CC4CC(CC(C4)C2)C3)nn1 | – | – | inactive | inactive | – | inactive | inactive | inactive | – | – | – | – | –
3 | CC(C)(C)c1ccc(Cn2cc(C(=O)NCCN)nn2)cc1 | – | – | inactive | inactive | – | inactive | inactive | inactive | – | – | – | – | –
4 | CC(C)(C)c1cc(Cn2cc(C(=O)NCCNC(=N)N)nn2)cc(C(C)(C)C)c1.Cl | – | – | 32 µg/mL | 16 µg/mL | – | 32 µg/mL | 64 µg/mL | 64 µg/mL | – | – | – | – | –
5 | CC(C)(C)c1cc(-n2cc(C(=O)NCCNC(=N)N)nn2)cc(C(C)(C)C)c1.Cl | 3.91 | 31.3 µg/mL | 8 µg/mL | 8 µg/mL | – | 16 µg/mL | 16 µg/mL | 16 µg/mL | 4 µg/mL | – | – | – | –
6 | CCCCCCCn1cc(C(=O)NCCNC(=N)N)nn1 | – | – | inactive | inactive | – | inactive | inactive | inactive | – | – | – | – | –
7 | CC(C)(C)c1cc(COc2ccc(-n3cc(C(=O)NCCNC(=N)N)nn3)cc2)cc(C(C)(C)C)c1.Cl | 4.04 | 16.2 µg/mL | 8 µg/mL | 4 µg/mL | – | – | 16 µg/mL | – | 2 µg/mL | inactive | inactive | – | –
8 | C/C(=N\NC(=N)N)c1cn(Cc2cc(C(C)(C)C)cc(C(C)(C)C)c2)nn1.Cl | 0.57 | 2.3 µg/mL | 4 µg/mL | 4 µg/mL | – | 8 µg/mL | 8 µg/mL | 8 µg/mL | 4 µg/mL | – | – | – | –
9 | CCCCCCCOc1ccc(-n2cc(/C(C)=N/NC(=N)N)nn2)cc1.O=C(O)C(F)(F)F | 0.25 | 2 µg/mL | – | 8 µg/mL | – | 64 µg/mL | 32 µg/mL | 16 µg/mL | 8 µg/mL | – | – | inactive | –
10 | C/C(=N\NC(=N)N)c1cn(-c2cc(C(C)(C)C)cc(C(C)(C)C)c2)nn1.O=C(O)C(F)(F)F | 1.32 | 2.6 µg/mL | 4 µg/mL | 2 µg/mL | – | 16 µg/mL | 4 µg/mL | 4 µg/mL | 4 µg/mL | – | – | – | –
11 | CCCCCCCn1cc(C(=O)NCCN)nn1 | – | – | inactive | inactive | – | inactive | inactive | inactive | – | – | – | – | –
12 | CCCCCCCn1cc(C(=O)N2CCN(C)CC2)nn1 | – | – | inactive | inactive | – | inactive | inactive | inactive | – | – | – | – | –
13 | CN1CCN(C(=O)c2cn(C34CC5CC(CC(C5)C3)C4)nn2)CC1 | – | – | inactive | inactive | – | inactive | inactive | inactive | – | – | – | – | –
14 | C/C(=N\NC(=N)N)c1cn(-c2ccc(OCc3cc(C(C)(C)C)cc(C(C)(C)C)c3)cc2)nn1.Cl | 3.86 | 1.9 µg/mL | – | 0.5 µg/mL | – | – | 64 µg/mL | – | 4 µg/mL | inactive | inactive | inactive | –
15 | CC(C)(C)c1cc(COc2ccc(-n3cc(C(=O)NCCN)nn3)cc2)cc(C(C)(C)C)c1.Cl | 1.44 | 2.9 µg/mL | – | 2 µg/mL | – | 16 µg/mL | 8 µg/mL | – | 8 µg/mL | – | inactive | inactive | –
16 | CC(C)(C)c1ccc(Cn2cc(C(=O)N3CCNCC3)nn2)cc1 | – | – | inactive | inactive | – | inactive | inactive | inactive | – | – | – | – | –
17 | N=C(N)NCCNC(=O)c1cn(C23CC4CC(CC(C4)C2)C3)nn1 | – | – | inactive | inactive | – | inactive | inactive | inactive | – | – | – | – | –
18 | CC(C)(C)c1cc(Cn2cc(C(=O)N3CCN(C(=N)N)CC3)nn2)cc(C(C)(C)C)c1.Cl | – | – | 64 µg/mL | 32 µg/mL | – | 64 µg/mL | – | – | – | – | inactive | – | inactive
19 | CCCCCCCn1cc(C(=O)N2CCN(C(=N)N)CC2)nn1 | – | – | inactive | inactive | – | inactive | inactive | inactive | – | – | – | – | –
20 | CC(C)(C)c1cc(Cn2cc(C(=O)N3CCNCC3)nn2)cc(C(C)(C)C)c1.Cl | – | – | 64 µg/mL | 64 µg/mL | – | – | – | 64 µg/mL | – | inactive | – | – | inactive
21 | O=C(c1cn(C23CC4CC(CC(C4)C2)C3)nn1)N1CCNCC1 | – | – | inactive | inactive | – | inactive | inactive | inactive | – | – | – | – | –
22 | CCCCCCCOc1ccc(-n2cc(C(=O)NCCN)nn2)cc1.Cl | 0.44 | 3.5 µg/mL | 4 µg/mL | 8 µg/mL | – | 16 µg/mL | – | – | 4 µg/mL | – | inactive | – | inactive
23 | CC(C)(C)c1cc(Cn2cc(C(=O)NCCN)nn2)cc(C(C)(C)C)c1.Cl | – | – | 64 µg/mL | 64 µg/mL | – | 64 µg/mL | – | 32 µg/mL | – | – | – | – | inactive
24 | GENTAMICIN | – | – | 0.13 µg/mL | 4 µg/mL | – | – | 10 µg/mL | – | – | – | – | – | –
25 | CN1CCN(C(=O)c2cn(Cc3cc(C(C)(C)C)cc(C(C)(C)C)c3)nn2)CC1 | – | – | inactive | inactive | – | inactive | inactive | inactive | – | – | – | – | –
26 | CC(C)(C)c1ccc(Cn2cc(C(=O)NCCNC(=N)N)nn2)cc1 | – | – | inactive | inactive | – | inactive | inactive | inactive | – | – | – | – | –
27 | N=C(N)N1CCN(C(=O)c2cn(C34CC5CC(CC(C5)C3)C4)nn2)CC1 | – | – | inactive | inactive | – | inactive | inactive | inactive | – | – | – | – | –
28 | CCCCCCCn1cc(C(=O)N2CCNCC2)nn1 | – | – | inactive | inactive | – | inactive | inactive | inactive | – | – | – | – | –
29 | CCCCCCCOc1ccc(-n2cc(C(=O)NCCNC(=N)N)nn2)cc1.Cl | 2.97 | 23.8 µg/mL | 4 µg/mL | 8 µg/mL | – | 8 µg/mL | 16 µg/mL | 8 µg/mL | 4 µg/mL | – | – | – | –
30 | CN1CCN(C(=O)c2cn(Cc3ccc(C(C)(C)C)cc3)nn2)CC1 | – | – | inactive | inactive | – | inactive | inactive | inactive | – | – | – | – | –
